From ChEMBL document CHEMBL1134290, “A novel anti-ischemic ATP-sensitive potassium channel (K(ATP)) opener without vasorelaxation: N-(6-aminobenzopyranyl)-N'-benzyl-N' '-cyanoguanidine analogue” (J Med Chem, 2001)

Columns and labels:
Rattus norvegicus [1] = species: Rattus norvegicus; assay: (§1) Reduction rate of LDH release from neuronal cells injured by iron […]; type: functional
In short: (§2)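 Cortical neurons from E17-18 rat embryos, cultured 7-9 days at 37 °C, 5% CO2. Serum lowered to 0.2% in MEM. Pretreated 30 min with compound in DMSO (final ≤0.2%), then FeSO4 at 50 µM final for 24 h. LDH released into medium measured; reduction of LDH release taken relative to control. Four determinations averaged.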

Rattus norvegicus [2] = species: Rattus norvegicus; assay: as §1; type: functional, cell-based
Rattus norvegicus [3] = assay: Ratio of myocardial infarct zone to area at risk […] in ischemic myocardium damage rat model (Cardioprotective effect) at 0.3 mg/Kg; type: functional
In short: (§3)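 Male Sprague-Dawley rats (350-450 g), pentobarbital 75 mg/kg i.p., ventilated 60/min at 10 mL/kg, 37 °C. Vehicle or compound given via femoral vein over 30 min, with or without glibenclamide or 5-HD. Left coronary occlusion 45 min, reperfusion 90 min. Risk zone marked by Evans blue after reocclusion. LV slices stained with TTC at 37 °C, pH 7.4, 15 min. Infarct area summed, divided by AAR weight; n = 3 or more.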

Rattus norvegicus [4] = assay: Ratio of myocardial infarct zone to area at risk (IZ/AAR) in ischemic myocardium damage rat model (Cardioprotective effect) at 0.3 mg/Kg; type: functional; in short: as §3
Rattus norvegicus [5] = species: Rattus norvegicus; assay: Inhibition of methoxamine-contracted rat aorta (Vasorelaxant potency); type: functional
In short: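 Rat aortic rings (Sprague-Dawley, 350-450 g; 3 mm rings, adipose removed) held in oxygenated modified Krebs-Henseleit PSS at 37 °C under 2 g resting tension, stabilised 1 h. Once methoxamine contraction reached a maintained maximum, compound added cumulatively at 1, 3, 10, 30 µM. Relaxation taken as change in maximal methoxamine constriction and plotted as concentration-relaxation curve.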

Rattus norvegicus [6] = species: Rattus norvegicus; assay: Reduction rate of LDH release from rat neuronal cells injured by iron […]; type: functional; in short: as §2
Rattus norvegicus [7] = assay: Ratio of myocardial infarct zone to area at risk (IZ/AAR) in ischemic myocardium damage rat model (Cardioprotective effect) in the presence of 5-HD (10 mg/kg); type: functional; in short: as §3
Rattus norvegicus [8] = assay: Ratio of myocardial infarct zone to area at risk (IZ/AAR) in ischemic myocardium damage rat model (Cardioprotective effect) in the presence of Gliben 1 mg/kg; type: functional; in short: as §3
Rattus norvegicus [9] = assay: Ratio of myocardial infarct zone to area at risk(IZ/AAR)in ischemic myocardium damage rat model (Cardioprotective effect) at 0.1 mg/kg; type: functional; in short: as §3
Rattus norvegicus [10] = assay: Ratio of myocardial infarct zone to area at risk […] in ischemic myocardium damage rat model (Cardioprotective effect) at 0.1 mg/Kg; type: functional; in short: as §3
Rattus norvegicus [11] = assay: Ratio of myocardial infarct zone to area at risk(IZ/AAR)in ischemic myocardium damage rat model (Cardioprotective effect) at 1 mg/kg; Not determined; type: functional; in short: as §3
Rattus norvegicus [12] = assay: Ratio of myocardial infarct zone to area at risk(IZ/AAR)in ischemic myocardium damage rat model (Cardioprotective effect) at 0.3 mg/kg; Not determined; type: functional; in short: as §3
Rattus norvegicus [13] = assay: Ratio of myocardial infarct zone to area at risk […] in ischemic myocardium damage rat model (Cardioprotective effect) in the presence of 5-HD (10 mg/kg); type: functional; in short: as §3
Rattus norvegicus [14] = assay: Ratio of myocardial infarct zone to area at risk […] in ischemic myocardium damage rat model (Cardioprotective effect) in the presence of Gliben 1 mg/kg; type: functional; in short: as §3
Rattus norvegicus [15] = assay: Ratio of myocardial infarct zone to area at risk […] in ischemic myocardium damage rat model (Cardioprotective effect) at 1 mg/Kg; type: functional; in short: as §3

Structure (SMILES) | inhibition at 30 µM (Rattus norvegicus [1]) [%] | Effect (Rattus norvegicus [3]) [%] | Effect (Rattus norvegicus [4]) [%] | also measured
COC(OC)[C@]1(C)Oc2ccc([N+](=O)[O-])cc2[C@@H](N/C(=N/C#N)NCc2ccccc2)[C@@H]1O | 37 | – | – | –
COC(OC)[C@@]1(C)Oc2ccc(N)cc2[C@H](/N=C(\NC#N)NCc2ccccc2)[C@H]1O | – | 33 | 51 | IC50 (Rattus norvegicus [2]): 9.2 µM
COC(OC)[C@]1(C)Oc2ccc(NC(C)=O)cc2[C@H](/N=C(\NC#N)NCc2ccccc2)[C@@H]1O | 25 | 41 | 45 | –
COC(OC)[C@]1(C)Oc2ccc([N+](=O)[O-])cc2[C@@H](/N=C(\NC#N)Nc2ccc(Cl)cc2)[C@@H]1O | 61 | 37 | 52 | IC50 (Rattus norvegicus [5]; Rattus norvegicus, Aorta): 17.5 µM
CC1(C)COC([C@]2(C)Oc3ccc(N)cc3[C@H](/N=C(\NC#N)NCc3ccccc3)[C@@H]2O)OC1 | 60 | 42 | 56 | –
COC(OC)[C@]1(C)Oc2ccc([N+](=O)[O-])cc2[C@@H](/N=C(\NC#N)Nc2cccc(Cl)c2)[C@@H]1O | 70 | 47 | 40 | IC50 (Rattus norvegicus [5]; Rattus norvegicus, Aorta): 30.5 µM
COc1ccc(N/C(=N/[C@H]2c3cc([N+](=O)[O-])ccc3O[C@@](C)(C(OC)OC)[C@H]2O)NC#N)cc1 | 45 | 38 | 43 | –
COC(OC)[C@]1(C)Oc2ccc(N)cc2[C@@H](/N=C(\NC#N)NCc2ccccc2)[C@@H]1O | – | 39 | 46 | IC50 (Rattus norvegicus [2]): 8 µM
COC(OC)[C@]1(C)Oc2ccc(N)cc2[C@H](/N=C(\NC#N)NCc2ccccc2)[C@H]1O | – | 38 | 51 | IC50 (Rattus norvegicus [2]): 4.1 µM
CC1(C)Oc2ccc(C#N)cc2[C@@H](/N=C(\NC#N)Nc2ccc(Cl)cc2)[C@@H]1O | – | 39 | 39 | IC50 (Rattus norvegicus [5]; Rattus norvegicus, Aorta): 3.2 µM; inhibition at 30 µM (Rattus norvegicus [6]): 20%
COC(OC)C1(C)Oc2ccc([N+](=O)[O-])cc2C(/N=C(\NC#N)Nc2ccc(Cl)cc2)[C@@H]1O (single isomer, unassigned) | 58 | 46 | 46 | –
COC(OC)C1(C)Oc2ccc([N+](=O)[O-])cc2C(/N=C(\NC#N)NCc2ccccc2)[C@@H]1O (single isomer, unassigned) | 7 | 37 | 49 | –
CC1(C2OCCO2)Oc2ccc(N)cc2C(/N=C(\NC#N)NCc2ccccc2)[C@@H]1O (single isomer, unassigned) | 3.6 | 32 | 52 | –
COC(OC)C1(C)Oc2ccc(NS(C)(=O)=O)cc2C(/N=C(\NC#N)NCc2ccccc2)[C@@H]1O (single isomer, unassigned) | 10 | 35 | 43 | –
COc1ccc(CN/C(=N/C2c3cc(N)ccc3OC(C)(C(OC)OC)[C@H]2O)NC#N)cc1 (single isomer, unassigned) | – | 37 | 42 | IC50 (Rattus norvegicus [2]): 4.1 µM
COC(OC)C1(C)Oc2ccc(N)cc2C(/N=C(\NC#N)NCc2ccccc2)[C@@H]1O (single isomer, unassigned) | – | 35 | 37 | Effect (Rattus norvegicus [7]): 46%; Effect (Rattus norvegicus [8]): 51%; IC50 (Rattus norvegicus [2]): 2.2 µM; Effect (Rattus norvegicus [9]): 42%; Effect (Rattus norvegicus [10]): 34%; Effect (Rattus norvegicus [11]): 34%; Effect (Rattus norvegicus [12]): 37%; Effect (Rattus norvegicus [13]): 35%; Effect (Rattus norvegicus [14]): 33%; Effect (Rattus norvegicus [15]): 35%
COC(OC)C1(C)Oc2ccc([N+](=O)[O-])cc2C(N/C(=N/C#N)NCc2ccccc2)[C@H]1O (single isomer, unassigned) | – | – | – | IC50 (Rattus norvegicus [5]; Rattus norvegicus, Aorta): 7.3 µM
COC(OC)[C@@]1(C)Oc2ccc([N+](=O)[O-])cc2C(N/C(=N/C#N)NCc2ccccc2)[C@H]1O (single isomer, unassigned) | – | 38 | 49 | IC50 (Rattus norvegicus [5]): 9.8 µM
